Several values for one entry are separate records, joined by “and”; a condition that tells them apart may be missing. Equal entries are not always repeated. Where two headings read alike, the source gives them in different places.
How the values were obtained:
[1] = test system: LPS-stimulated TNFα release; settings: read-out: IC50, TNFα release in the same (human whole blood) assay; cited from earlier work
[2] = test system: LPS-stimulated TNFα ex vivo; settings: patients treated, same bioassay; cited from earlier work
[3] = Population pharmacokinetics of oral BCT197 in healthy volunteers; assay type: in vivo, human
Outline: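 Healthy male and non-childbearing female volunteers aged 18–50 y (BMI 18–30 kg/m²) took ascending single doses or once-daily doses for 14 days. Oral solution was used for 0.1–3 mg and tablets for ≥5 mg. Plasma drug was fitted by nonlinear mixed-effects modelling (FOCE Lindström Bates), with lognormal between-subject variability and tablet mixed zero/first-order absorption. Bootstrap used 500 iterations.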

[4] = test system: ex vivo LPS-induced TNFα secretion; assay type: in vivo, human
Outline: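 Healthy adults received randomized, double-blind, placebo-controlled oral doses: ascending single doses of 0.1–75 mg, or once daily for 14 days. Blood was challenged with LPS ex vivo and TNFα measured. An indirect response model with negative feedback on outflow and a 24-h oscillatory baseline was fitted to drug and placebo data together. Individual Bayesian PK estimates served as input. IC50 was a fraction of predose baseline. Bootstrap used 500 iterations.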

serum levels of TNFα = assay: Serum TNFα levels after in vivo intravenous LPS challenge; parameters: species or system human; settings: data not shown
Outline: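 Healthy subjects received a single oral dose, then an intravenous LPS challenge, and serum TNFα was measured. They fasted 10 h before dosing and 4 h after. Apart from the dosing fluid, no fluid was allowed from 2 h before to 2 h after dosing.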

p38α [5] = target: T1, p38α (Homo sapiens, UniProt Q16539); assay: In-house p38α inhibition, ELISA; assay type: biochemical; settings: read-out: IC50 on p38α (ELISA); in-house studies
T1 sequence (Q16539 whole entry): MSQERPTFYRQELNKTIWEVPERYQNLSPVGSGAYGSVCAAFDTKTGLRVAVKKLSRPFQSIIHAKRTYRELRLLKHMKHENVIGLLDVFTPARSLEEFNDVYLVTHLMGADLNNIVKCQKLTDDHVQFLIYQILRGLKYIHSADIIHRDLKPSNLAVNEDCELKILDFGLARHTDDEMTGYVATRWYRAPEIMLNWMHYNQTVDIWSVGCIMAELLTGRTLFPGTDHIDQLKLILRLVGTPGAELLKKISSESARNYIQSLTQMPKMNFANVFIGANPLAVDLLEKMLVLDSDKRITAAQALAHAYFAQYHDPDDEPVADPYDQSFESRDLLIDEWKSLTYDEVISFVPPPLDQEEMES

p38α [6] = target: T1, p38α; assay: In-house p38α inhibition, radiometric; assay type: biochemical; settings: read-out: IC50 on p38α (radiometric); in-house studies
[7] = test system: LPS-stimulated TNFα release; assay: LPS-stimulated TNFα release in the human whole blood assay; assay type: cell-based
Thermodynamic solubility = assay type: physicochemical
P-glycoprotein = P-glycoprotein (Homo sapiens, UniProt P08183); assay: Caco-2 model of intestinal uptake/efflux; assay type: in vitro ADME; settings: unpublished data
P-glycoprotein, sequence (P08183 whole entry): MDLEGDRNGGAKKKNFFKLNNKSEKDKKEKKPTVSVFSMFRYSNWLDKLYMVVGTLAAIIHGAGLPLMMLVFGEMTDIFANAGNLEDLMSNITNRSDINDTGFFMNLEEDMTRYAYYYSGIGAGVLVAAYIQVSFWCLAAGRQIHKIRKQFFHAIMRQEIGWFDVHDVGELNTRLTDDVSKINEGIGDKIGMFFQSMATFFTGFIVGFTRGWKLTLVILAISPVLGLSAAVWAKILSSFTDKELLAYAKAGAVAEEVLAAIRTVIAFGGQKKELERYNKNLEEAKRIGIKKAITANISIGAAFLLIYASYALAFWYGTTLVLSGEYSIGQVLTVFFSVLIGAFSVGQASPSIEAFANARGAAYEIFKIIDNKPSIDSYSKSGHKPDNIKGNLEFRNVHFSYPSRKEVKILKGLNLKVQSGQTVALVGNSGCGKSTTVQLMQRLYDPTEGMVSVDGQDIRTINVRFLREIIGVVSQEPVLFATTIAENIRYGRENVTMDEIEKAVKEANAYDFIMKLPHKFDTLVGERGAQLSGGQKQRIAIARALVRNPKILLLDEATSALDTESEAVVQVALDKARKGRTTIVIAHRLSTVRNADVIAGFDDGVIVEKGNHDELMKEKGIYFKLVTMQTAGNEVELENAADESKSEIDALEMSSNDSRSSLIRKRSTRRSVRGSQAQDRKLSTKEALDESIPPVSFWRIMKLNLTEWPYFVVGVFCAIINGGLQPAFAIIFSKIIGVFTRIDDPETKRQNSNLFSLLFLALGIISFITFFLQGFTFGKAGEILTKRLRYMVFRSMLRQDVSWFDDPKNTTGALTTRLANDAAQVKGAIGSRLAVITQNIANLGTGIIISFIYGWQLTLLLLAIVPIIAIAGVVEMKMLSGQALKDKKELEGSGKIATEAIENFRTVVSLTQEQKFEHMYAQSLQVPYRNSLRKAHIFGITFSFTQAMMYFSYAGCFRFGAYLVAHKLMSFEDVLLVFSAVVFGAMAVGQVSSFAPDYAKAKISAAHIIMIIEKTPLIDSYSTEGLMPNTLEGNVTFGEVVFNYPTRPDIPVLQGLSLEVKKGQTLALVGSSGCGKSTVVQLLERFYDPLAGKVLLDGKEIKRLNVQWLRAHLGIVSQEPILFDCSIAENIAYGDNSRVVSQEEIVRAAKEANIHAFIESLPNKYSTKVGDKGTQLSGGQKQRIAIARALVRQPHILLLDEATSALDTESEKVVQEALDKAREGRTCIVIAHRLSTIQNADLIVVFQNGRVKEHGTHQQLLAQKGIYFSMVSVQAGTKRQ

[8] = Safety and tolerability in healthy subjects; assay type: in vivo, human; settings: data not shown
[9] = Tissue distribution in pigmented and albino rats; assay type: in vivo; settings: pigmented vs albino, unpublished data
[10] = COPD patients; intermittent short-term dosing 75 mg on days 1 and 6; cited from earlier work
[11] = population mean, final estimate

For `CNC(=O)c1ccc(C)c(-n2c(C)cc(OCc3ccc(F)cc3F)c(Br)c2=O)c1` [PH‐797804], the IC50 [1] is given as 85 nM.
For `Cc1c(F)cc(C(=O)NC2CC2)cc1-c1ccc(C(=O)NCC(C)(C)C)cn1` [losmapimod], the IC50 [1] is listed as 25 nM.
In the case of `O=C(Nc1c(Cl)cncc1Cl)c1ccc(OC(F)F)c(OCC2CC2)c1` [rofluminast, roflumilast], the “TNFα levels ex vivo” value [2] is given as “significant suppression”.
With `Cc1ccc(C(=O)NC2CC2)cc1-n1ncc(C(=O)c2cccc(C#N)c2)c1N` [BCT197] the “Bmax, total binding capacity (tissue binding)” value ([3]; bootstrap median and 90% CI) was 507 [308;806] µg, the “K1b, first order transfer rate from central compartment into shunt compartment” value ([3]; bootstrap median and 90% CI) was 0.0105 [0.00791;0.0132] 1/h and the “Kt=Kint1, first-order oral absorption rate constant of tablet” value ([3]; bootstrap median and 90% CI) was 1.13 [0.934;1.42] 1/h. For the same compound, the “Rate, zero order oral absorption rate (tablet)” value ([3]; bootstrap median and 90% CI) was 2310 [2170;2530] µg/h, the “V1/F, volume of central compartment” value ([3]; bootstrap median and 90% CI) was 71.5 [58.1;98.7] L and the “fc, fraction of oral dose (tablet) absorbed in a zero-order fashion” value ([3]; bootstrap median and 90% CI) was 0.342 [0.291;0.392]. For the same compound, the “CL/F, oral drug clearance” value ([3]; bootstrap median and 90% CI, 500 iterations) was 1.77 [1.47;2.05] L/h, the “rise in drug levels in reaching steady-state” value ([3]; once-daily regimen, on average) was 3 fold and the “time of double peak behavior postdose” value ([3]; plasma concentration profile) was 18 to 24 h. The “Bmax, total binding capacity (tissue binding)” value [3, 11] was 500 µg, the “K1b, first order transfer rate from central compartment into shunt compartment” value [3, 11] was 0.0106 h⁻¹ and the “Kt=Kint1, first-order oral absorption rate constant of tablet” value [3, 11] was 1.12 h⁻¹. The “V1/F, volume of central compartment” value [3, 11] was 71.9 L, the “V2/F, volume of peripheral compartment” value [3, 11] was 25.5 L and the “CL/F, oral drug clearance” value ([3]; population mean, final estimate, healthy volunteers, oral 0.1-75 mg) was 1.76 L/h. The “fc, fraction of oral dose (tablet) absorbed in a zero-order fashion” value ([3]; population mean, final estimate, modeled in logit domain and back transformed) was 0.344, the “Ks, first-order oral absorption rate constant of solution” value ([3]; population mean, fixed) was 5 (fixed) 1/h and the “Tlag, absorption lag time” value ([3]; population mean, fixed) was 0.232 (fixed) h. The “Tpump, shunt compartment emptying lag time” value ([3]; population mean, fixed) was 18 (fixed) h, the “fraction (fc) of dose absorbed by the first-order process” value ([3]; tablets, mixed-order absorption model, on average) was 66% and the “IC50, concentration at half maximum inhibition” value ([4]; bootstrap median and 90% CI) was 44.3 [30.6;65.5] µg/L. The “Imax, maximum inhibition” value ([4]; bootstrap median and 90% CI) was 0.668 [0.6121;0.752], the “Kout, first order degradation rate of drug response” value ([4]; bootstrap median and 90% CI) was 0.353 [0.170;0.592] 1/h and the “Ktol, first order production rate of negative feedback” value ([4]; bootstrap median and 90% CI) was 0.00281 [0.00173;0.00529] 1/h. For the same compound, the “Maximum inhibition from baseline (Imax), plateau in the typical individual” value ([4]; ex vivo LPS-induced TNFα secretion) was “about 66%”, the “t1/2,ktol (rate constant governing tolerance)” value ([4]; human, in vivo) was 10.5 days and the “Imax, maximum inhibition” value [4, 11] was 0.663. For the same compound, the “Kout, first order degradation rate of drug response” value [4, 11] was 0.348 h⁻¹, the “Ktol, first order production rate of negative feedback” value [4, 11] was 0.00276 h⁻¹ and the “IC50, concentration at half maximum inhibition” value ([4]; population mean, final estimate, plasma concentration, modeled as fraction of predose baseline) was 44 µg/L and 44.3 µg/L. For the same compound, the “t1/2,kout (hysteresis in drug effect)” value ([4]; single dose) was 2 h, the “inhibition of serum levels of TNFα following in vivo intravenous LPS challenge” value (serum levels of TNFα; single oral administration of 20 mg) was 96% and the “inhibition of serum levels of TNFα following in vivo intravenous LPS challenge” value (serum levels of TNFα; single oral administration of 75 mg) was 97%. For the same compound, the IC50 (p38α [5]) was 12 nM, the IC50 (p38α [6]) was 37 nM and the IC50 ([7]; read-out: IC50 (total drug), LPS-stimulated TNFα release, human whole blood assay, total drug) was 51 nM. The IC50 ([7]; read-out: free IC50, LPS-stimulated TNFα release, human whole blood assay, free drug) was 24 nM, the pH-independent thermodynamic solubility (Thermodynamic solubility) was about 0.2 mg/mL and the “saturation of low-affinity efflux pump, most likely P-glycoprotein” value (P-glycoprotein) was “not saturated up to 0.1 mg/mL”. The “Tolerability, continuous dosing” value ([8]; continuous dosing of 10 mg) was “acneiform skin rashes”, the “Tolerability, single high doses” value ([8]; single high doses up to 75 mg) was “well tolerated” and the “tissue distribution / retention in melanin-containing tissues” value [9] was “remained much longer detectable in the skin and eye of the pigmented but not albino animal”. The “lung function (FEV1)” value [10] was “marked improvement”.

From publication PMC4759708 (CPT: Pharmacometrics & Systems Pharmacology, 2015)
